In ChEMBL document CHEMBL1140263, “Structure-based design, synthesis, and study of potent inhibitors of beta-ketoacyl-acyl carrier protein synthase III as potential antimicrobial agents” (J Med Chem, 2005):
≈ marks a conversion by molar mass, not a printed value.

What was measured:
[1] = biological target: T1, Beta-ketoacyl-[acyl-carrier-protein] synthase III (Enterococcus faecalis (strain ATCC 700802 / V583), UniProt Q820T1); assay: Inhibitory concentration against Enterococcus faecalis beta-Ketoacyl-acyl carrier protein synthase III
T1 sequence (Q820T1 whole entry): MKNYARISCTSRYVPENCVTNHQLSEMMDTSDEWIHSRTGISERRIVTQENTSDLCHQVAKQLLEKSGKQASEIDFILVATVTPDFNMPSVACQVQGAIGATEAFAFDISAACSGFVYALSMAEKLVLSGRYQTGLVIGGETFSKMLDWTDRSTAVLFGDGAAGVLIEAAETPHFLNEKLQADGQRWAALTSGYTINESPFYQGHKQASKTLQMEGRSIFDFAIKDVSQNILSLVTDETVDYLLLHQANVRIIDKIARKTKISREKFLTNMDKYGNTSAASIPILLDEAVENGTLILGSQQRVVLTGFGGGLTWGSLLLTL
How it was run: (§1)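 Coupled FabD/FabH radiometric assay with His-tagged or tagless FabH expressed in E. coli BL21(DE3). The mix held 100 mM sodium phosphate pH 7.0, 2 mM DTT, 1 mM MgCl₂, 12.5 µM E. coli holo-ACP, 10 nM FabD and 3-5 nM FabH. Malonyl-CoA was added for 1 min, then acetyl-CoA plus [³H]acetyl-CoA, NADH and NADPH for 19 min. TCA-precipitated protein was counted by liquid scintillation; DMSO ≤2% final.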

[2] = biological target: T2, Beta-ketoacyl-[acyl-carrier-protein] synthase III (Haemophilus influenzae (strain ATCC 51907 / DSM 11121 / KW20 / Rd), UniProt P43711); assay: Inhibitory concentration against Haemophilus influenzae beta-Ketoacyl-acyl carrier protein synthase III; how it was run: as §1
T2 sequence (P43711 whole entry): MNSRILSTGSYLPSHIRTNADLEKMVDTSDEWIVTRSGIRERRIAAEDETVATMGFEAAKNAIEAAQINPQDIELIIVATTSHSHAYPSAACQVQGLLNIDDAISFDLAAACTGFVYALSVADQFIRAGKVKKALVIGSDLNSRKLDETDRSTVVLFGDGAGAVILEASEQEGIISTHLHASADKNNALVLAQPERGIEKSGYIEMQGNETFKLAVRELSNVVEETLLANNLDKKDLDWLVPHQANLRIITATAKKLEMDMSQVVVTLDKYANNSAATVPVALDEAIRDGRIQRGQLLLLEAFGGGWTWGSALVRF

[3] = biological target: T3, Beta-ketoacyl-[acyl-carrier-protein] synthase III (Streptococcus pyogenes serotype M3 (strain ATCC BAA-595 / MGAS315), UniProt P0DB00); assay: Inhibitory concentration against Streptococcus pyogenes beta-Ketoacyl-acyl carrier protein synthase III
T3 sequence (P0DB00 whole entry): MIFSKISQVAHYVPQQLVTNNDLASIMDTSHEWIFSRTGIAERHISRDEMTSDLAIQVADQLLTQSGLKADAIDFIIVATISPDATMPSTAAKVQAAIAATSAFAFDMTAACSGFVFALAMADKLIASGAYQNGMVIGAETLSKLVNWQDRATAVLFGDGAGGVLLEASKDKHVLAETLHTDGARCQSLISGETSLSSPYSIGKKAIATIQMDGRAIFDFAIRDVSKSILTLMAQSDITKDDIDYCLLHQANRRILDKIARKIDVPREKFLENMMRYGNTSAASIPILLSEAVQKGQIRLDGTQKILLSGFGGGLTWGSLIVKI
How it was run: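 S. pyogenes FabH (10 nM, His-tagged or tagless, expressed in E. coli BL21(DE3)) was run in a coupled assay with 10 nM FabD, 12.5 µM holo-ACP, 100 mM sodium phosphate pH 7.0, 2 mM DTT and 1 mM MgCl₂. Malonyl-CoA was added for 1 min, then [³H]acetyl-CoA/acetyl-CoA with NADH and NADPH for 19 min. The reaction was stopped with cold TCA and the pellet read by scintillation. Inhibitor DMSO ≤2%.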

[4] = biological target: T4, Beta-ketoacyl-[acyl-carrier-protein] synthase III (Staphylococcus aureus subsp. aureus Mu50, UniProt P68795); assay: Inhibitory concentration against Staphylococcus aureus beta-Ketoacyl-acyl carrier protein synthase III
T4 sequence (P68795 whole entry): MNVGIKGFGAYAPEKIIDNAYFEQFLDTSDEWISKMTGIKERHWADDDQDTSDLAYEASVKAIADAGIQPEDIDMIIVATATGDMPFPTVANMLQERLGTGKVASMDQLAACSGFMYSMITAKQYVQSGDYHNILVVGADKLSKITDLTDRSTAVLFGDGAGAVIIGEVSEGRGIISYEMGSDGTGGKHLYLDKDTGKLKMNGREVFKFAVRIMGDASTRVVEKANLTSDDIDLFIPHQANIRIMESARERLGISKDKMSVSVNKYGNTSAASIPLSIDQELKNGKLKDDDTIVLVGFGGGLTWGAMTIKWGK
How it was run: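 Coupled FabD/FabH radiometric assay, 100 µL final, pH 7.0: 100 mM sodium phosphate, 2 mM DTT, 1 mM MgCl2, 12.5 µM E. coli holo-ACP, 10 nM FabD, 20 nM S. aureus FabH (His-tagged or tagless, expressed in E. coli BL21(DE3)). FabD started with malonyl-CoA for 1 min. Acetyl-CoA plus [3H]acetyl-CoA, NADH and NADPH then added; FabH reaction 19 min. Stopped with TCA; pellet counted by liquid scintillation. DMSO ≤2% final.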

[5] = Minimum inhibitory concentration against Enterococcus faecalis VRE 583; assay type: functional, Enterococcus faecalis V583
Staphylococcus aureus = assay: Minimum inhibitory concentration against Staphylococcus aureus MRSA 703; assay type: functional
Escherichia coli = assay: Minimum inhibitory concentration against Escherichia coli TolC- mutant in presence of membrane permeablizing agent polymyxin B; assay type: functional
Neisseria meningitidis = assay: Minimum inhibitory concentration against Neisseria meningitides MC58 in presence of membrane permeablizing agent polymyxin B; assay type: functional
Streptococcus pneumoniae = assay: Minimum inhibitory concentration against Streptococcus pneumonia ATCC 6301; assay type: functional
Streptococcus pyogenes = assay: Minimum inhibitory concentration against Streptococcus pyogenes NZ131; assay type: functional

IC50 [1] [nM] | Compound | also measured
1600 | CCN(CC)S(=O)(=O)c1cc(C(=O)Nc2ccccc2C(=O)O)ccc1-c1ccccc1 | 
56 | O=C(Nc1ccccc1C(=O)O)c1ccc(-c2ccccc2)c(Oc2ccccc2)c1 | IC50 [2]: > 100 µM; IC50 [3]: 50 nM; IC50 [4]: 10 µM; MIC [5]: 22 µg/mL (≈ 53.7 µM); MIC (Staphylococcus aureus): 11.3 µg/mL (≈ 27.6 µM); MIC (Escherichia coli): 1.4 µg/mL; MIC (Neisseria meningitidis): 1.4 µg/mL; MIC (Streptococcus pneumoniae): 1.4 µg/mL (≈ 3.42 µM)
8400 | CCN(CC)S(=O)(=O)c1cc(C(=O)Nc2ccccc2C(=O)O)ccc1F | 
2700 | O=C(Nc1ccccc1C(=O)O)c1cccc(Oc2ccccc2)c1 | 
22000 | O=C(Nc1ccccc1C(=O)O)c1ccc(-c2cn[nH]c2)c(Oc2ccccc2)c1 | 
1100 | O=C(Nc1ccccc1C(=O)O)c1ccc(Br)c(Oc2ccccc2)c1 | 
2200 | CCN(CC)S(=O)(=O)c1cc(C(=O)Nc2ccccc2C(=O)O)ccc1N1CCCCC1 | 
1600 | CCN(CC)S(=O)(=O)c1cc(C(=O)Nc2ccccc2C(=O)O)ccc1Br | 
6100 | CCN(CC)S(=O)(=O)c1cc(C(=O)Nc2ccccc2C(=O)O)ccc1Oc1ccccc1 | 
410 | O=C(Nc1ccccc1C(=O)O)c1ccc(-c2ccc(O)cc2)c(Oc2ccccc2)c1 | 
185000 | O=C(Nc1ccccc1C(=O)O)c1ccc(N2CCNCC2)c(Oc2ccccc2)c1 | 
10100 | O=C(Nc1ccsc1C(=O)O)c1cccc(Oc2ccccc2)c1 | 
25000 | CN1CCN(c2ccc(C(=O)Nc3ccccc3C(=O)O)cc2Oc2ccccc2)CC1 | 
290 | O=C(Nc1ccccc1C(=O)O)c1ccc(N2CCCCC2)c(Oc2ccccc2)c1 | 
290000 | O=C(Nc1cccnc1C(=O)O)c1cccc(Oc2ccccc2)c1 | 
43000 | O=C(Nc1sccc1C(=O)O)c1cccc(Oc2ccccc2)c1 | 
3200 | O=C(Nc1ccccc1C(=O)O)c1ccc(N2CCOCC2)c(Oc2ccccc2)c1 | 
570 | O=C(Nc1ccccc1C(=O)O)c1ccc(-c2ccc(F)c(Cl)c2)c(Oc2ccccc2)c1 | 
220 | CCOc1ccc(-c2ccc(C(=O)Nc3ccccc3C(=O)O)cc2Oc2ccccc2)cc1 | 
110 | O=C(Nc1ccccc1C(=O)O)c1ccc(-c2cccnc2)c(Oc2ccccc2)c1 | 
96 | O=C(Nc1ccccc1C(=O)O)c1ccc(-c2ccc(C(F)(F)F)cc2)c(Oc2ccccc2)c1 | MIC (Streptococcus pyogenes): 2.8 µg/mL (≈ 5.86 µM); MIC [5]: 5.6 µg/mL (≈ 11.7 µM); MIC (Staphylococcus aureus): 5.6 µg/mL (≈ 11.7 µM); MIC (Escherichia coli): 0.7 µg/mL; MIC (Neisseria meningitidis): 1.4 µg/mL; MIC (Streptococcus pneumoniae): 0.7 µg/mL (≈ 1.47 µM)
470 | O=C(Nc1ccccc1C(=O)O)c1ccc(-c2cccc(OC(F)(F)F)c2)c(Oc2ccccc2)c1 | 
790 | CC(C)c1cccc(-c2ccc(C(=O)Nc3ccccc3C(=O)O)cc2Oc2ccccc2)c1 | MIC (Streptococcus pyogenes): 2.8 µg/mL (≈ 6.2 µM); MIC [5]: 5.6 µg/mL (≈ 12.4 µM); MIC (Staphylococcus aureus): 5.6 µg/mL (≈ 12.4 µM); MIC (Escherichia coli): 2.8 µg/mL; MIC (Neisseria meningitidis): 1.4 µg/mL; MIC (Streptococcus pneumoniae): 1.4 µg/mL (≈ 3.1 µM)
